Test results as given in ChEMBL document CHEMBL1139901, “Synthesis of new plant growth regulator: N-(fatty acid) O-aryloxyacetyl ethanolamine” (Bioorg Med Chem Lett, 2007).

Tests used:
[1] = test system: Triticum aestivum; test: Stimulation of coleoptiles growth in common wheat after 18 to 20 hrs; type: functional; design: concentration or dose not given beside the values
Outline: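 Wheat coleoptile tips (5 mm) were soaked in distilled water for 1 h to remove endogenous hormone, then cut into 10 segments. Compound in DMF was dried onto 6-cm filter paper and placed in 0.01 mol/L phosphoric acid–citric acid buffer (pH 5) with 2% sucrose, giving 10 mg/L. Ten segments were cultured at 25 °C in the dark for 18–20 h. Length was compared with untreated segments; two replicates.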

[2] = test system: Brassica napus; test: Stimulation of hypocotyls elongation in rape after 3 days; type: functional; design: concentration or dose not given beside the values
Outline: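 Rape seeds were cultured at 25 °C in the dark. Hypocotyl length was measured after 3 days and compared with seeds treated with distilled water; two replicates.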

[3] = test system: Cucumis sativus; test: Stimulation of cytyledon expansion in cucumber after 3 days; type: functional; design: concentration or dose not given beside the values
Outline: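 Soaked cucumber seeds were germinated on 0.7% agar for 3 days in the dark at 26 °C, and cotyledons of similar size were selected. Compound in DMF was dried onto 6-cm filter paper, then distilled water was added to give 10 mg/L. Ten cotyledons were cultured per dish under light (300 Lux, 26 °C). Percent increase was taken over the no-regulator control.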

[4] = Solubility in ethanol; type: physicochemical
[5] = Solubility in chloroform; type: physicochemical
[6] = Solubility in ethyl acetate solution; type: physicochemical

For `CCCCCCCCCCCC(=O)NCCOC(=O)COc1ccc(Cl)cc1`, which Activity [1] is on record?
Its Activity is 16%.

What about the Activity [2] of the same compound?
The Activity was 71.8%.

What about the Activity [3] of the same compound?
The Activity was 2.9%.

Which Solubility [4] does the source give for `CCCCCCCCCCCCCCCCCC(=O)NCCOC(=O)COc1ccc(Cl)cc1Cl` here?
The Solubility was 1.03 g.

And the Activity [1]?
The Activity was 7.5%.

What about the Solubility [5] of the same compound?
Its Solubility is 10.22 g.

What about the Activity [2] of the same compound?
The Activity was 73.8%.

What about the Activity [3] of the same compound?
The Activity was 0.7%.

What about the Solubility [6] of the same compound?
Its Solubility is 3.54 g.

Which results are given for `CCCCCCCCCCCCCC(=O)NCCOC(=O)COc1ccc(Cl)cc1Cl`?
Activity [1]: 8.9%; Activity [2]: 68.1%; Activity [3]: -0.1%

Which results are given for `CCCCCCCCCCCC(=O)NCCOC(=O)COc1ccc(Cl)cc1Cl`?
Solubility [4]: 10.42 g; Activity [1]: 17.9%; Solubility [5]: 15.1 g; Activity [2]: 69%; Activity [3]: 4%; Solubility [6]: 11 g

What does the source list for `CCCCCCCCCCCC(=O)NCCO`?
Solubility [4]: 9.14 g; Solubility [5]: 1.76 g; Solubility [6]: 0.38 g

For `CCCCCCCCCCCCCCCCCC(=O)NCCOC(=O)COc1cccc(OC)c1`, which Solubility [4] is on record?
Its Solubility is 1.99 g.

And the Activity [1]?
Its Activity is 5%.

What about the Solubility [5] of the same compound?
Its Solubility is 7.76 g.

And the Activity [2]?
Its Activity is -1.4%.

And the Activity [3]?
The Activity was -0.1%.

And the Solubility [6]?
Its Solubility is 2.67 g.

With `CCCCCCCCCCCCCCCCCC(=O)NCCOC(=O)COc1ccccc1C` as the compound, how does the Solubility [4] read?
The Solubility was 3.08 g.

What about the Activity [1] of the same compound?
The Activity was 0.7%.

And the Solubility [5]?
Its Solubility is 53.97 g.

And the Activity [2]?
Its Activity is 57%.

What about the Activity [3] of the same compound?
Its Activity is 5.7%.

What about the Solubility [6] of the same compound?
The Solubility was 8.27 g.

Which Activity [1] does the source give for `CCCCCCCCCCCC(=O)NCCOC(=O)COc1ccc(C)cc1` here?
Its Activity is 4.1%.

What about the Activity [2] of the same compound?
Its Activity is 54.9%.

What about the Activity [3] of the same compound?
The Activity was 5.9%.

What does the source list for `CCCCCCCCCCCCCCCCCC(=O)NCCOC(=O)COc1ccc(Cl)cc1`?
Solubility [4]: 1.88 g; Activity [1]: 5%; Solubility [5]: 4.37 g; Activity [2]: 71.8%; Activity [3]: 6.3%; Solubility [6]: 1.54 g

For `CCCCCCCCCCCCCCCCCC(=O)NCCOC(=O)COc1ccc(C)cc1`, which Activity [1] is on record?
Its Activity is 3.3%.

What about the Activity [2] of the same compound?
Its Activity is 38.7%.

What about the Activity [3] of the same compound?
Its Activity is 9.8%.

Which Activity [1] does the source give for `CCCCCCCCCCCCCCCC(=O)NCCOC(=O)COc1ccc(Cl)cc1Cl` here?
The Activity was 17%.

And the Activity [2]?
Its Activity is 67.3%.

What about the Activity [3] of the same compound?
Its Activity is 3.5%.

Which results are given for `O=C(O)COc1ccc(Cl)cc1Cl` [2,4-DICHLOROPHENOXYACETIC ACID]?
Activity [1]: 28.3%; Activity [2]: 65.7%; Activity [3]: 0.8%

Which results are given for `CCCCCCCCCCCCCCCCCC(=O)NCCO` [N-(2-HYDROXYETHYL)STEARAMIDE]?
Solubility [4]: 0.34 g; Activity [1]: 2.1%; Solubility [5]: 0.16 g; Activity [2]: 35.3%; Activity [3]: 6.2%; Solubility [6]: 0.03 g
